Test results taken from ChEMBL document CHEMBL4414545, “Beta-Glucuronidase Catalyzes Deconjugation and Activation of Curcumin-Glucuronide in Bone” (J Nat Prod, 2019).

Columns and labels:
[1] = Drug concentration in C3H/HeJ mouse exhibiting decrease in GUSB activity assessed as level of aglycone curcumin in bone marrow at 500 mg/kg administered via oral gavage measured after 30 mins by LC-MS analysis; type: ADME, organism-based; settings: in vivo, 0.5 h, read-out: Ct
Summary of the method: (§1)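 Oral gavage of curcumin, 500 mg/kg in DMSO, to C57BL/6J or C3H/HeJ mice, n=3–4/group. Serum and marrow were taken 30 min post-dose. Marrow pellets from leg centrifugation were resuspended in 50 mM sodium acetate pH 5 and kept 2 h on ice; supernatants were used. Aglycone curcumin and curcumin-glucuronide were quantified by LC/MS, with marrow values adjusted to pellet volume.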

[2] = Drug metabolism in C3H/HeJ mouse exhibiting decrease in GUSB activity assessed as level of curcumin-glucuronide in bone marrow at 500 mg/kg administered via oral gavage measured after 30 mins by LC-MS analysis; type: ADME, organism-based; settings: read-out: Ct, in vivo, 0.5 h; summary of the method: as §1
RAW264.7 [3] = assay: Inhibition of RANKL-induced osteoclastogenesis in murine RAW264.7 cells assessed as formation of TRAP positive multinucleated osteoclasts pretreated for 4 hrs followed by RANKL addition measured after 72 hrs; type: functional, cell-based; settings: Mus musculus
Summary of the method: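 RAW 264.7 cells, used within 10 passages, were seeded at 5×10^3/well in DMEM with 10% FBS and allowed to adhere overnight at 37°C. Cells were pretreated 4 h with aglycone curcumin or curcumin-glucuronide, then given RANKL (50 ng/mL final) for 72 h. TRAP-positive multinucleated osteoclasts were counted, n=4/group.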

RAW264.7 [4] = assay: Cytotoxicity against murine RAW264.7 cells assessed as effect on cell viability at 3 uM; type: cell-based; settings: mouse, raw264.7, 3 µM
[5] = Half-life in C57BL/6J mouse serum at 500 mg/kg administered via oral gavage measured after 30 mins by LC-MS analysis; type: ADME, organism-based; settings: in vivo, 0.5 h
Summary of the method: (§2)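 Female 4-week C57BL/6J mice given a single oral gavage of curcumin, 500 mg/kg in DMSO. Serum and bone marrow were collected under isoflurane at the indicated times up to 48 h, n=4/group. Total curcumin (aglycone plus glucuronide) was measured by LC/MS with d6-curcumin standards. PK parameters came from noncompartmental analysis after extravascular dosing.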

[6] = Half-life in C57BL/6J mouse bone marrow at 500 mg/kg administered via oral gavage measured after 30 mins by LC-MS analysis; type: ADME, organism-based; settings: in vivo, 0.5 h; summary of the method: as §2
[7] = Tmax in C57BL/6J mouse serum at 500 mg/kg administered via oral gavage measured after 30 mins by LC-MS analysis; type: ADME, organism-based; summary of the method: as §2
[8] = Tmax in C57BL/6J mouse bone marrow at 500 mg/kg administered via oral gavage measured after 30 mins by LC-MS analysis; type: ADME, organism-based; summary of the method: as §2
[9] = Cmax in C57BL/6J mouse serum at 500 mg/kg administered via oral gavage measured after 30 mins by LC-MS analysis; type: ADME, organism-based; design: dose 500 mg/kg, route oral; summary of the method: as §2
[10] = Cmax in C57BL/6J mouse bone marrow at 500 mg/kg administered via oral gavage measured after 30 mins by LC-MS analysis; type: ADME, organism-based; design: dose 500 mg/kg, route oral; summary of the method: as §2
[11] = AUC (0 to 48 hrs) in C57BL/6J mouse serum at 500 mg/kg administered via oral gavage measured after 30 mins by LC-MS analysis; type: ADME, organism-based; design: time < 48 hr, dose 500 mg/kg, route oral; summary of the method: as §2
[12] = AUC (0 to 48 hrs) in C57BL/6J mouse bone marrow at 500 mg/kg administered via oral gavage measured after 30 mins by LC-MS analysis; type: ADME, organism-based; design: time < 48 hr, dose 500 mg/kg, route oral; summary of the method: as §2
[13] = AUC (0 to infinity) in C57BL/6J mouse serum at 500 mg/kg administered via oral gavage measured after 30 mins by LC-MS analysis; type: ADME, organism-based; design: dose 500 mg/kg, route oral, time infinity; summary of the method: as §2
[14] = AUC (0 to infinity) in C57BL/6J mouse bone marrow at 500 mg/kg administered via oral gavage measured after 30 mins by LC-MS analysis; type: ADME, organism-based; design: dose 500 mg/kg, route oral, time infinity; summary of the method: as §2
[15] = Ratio of AUC (0 to 48 hrs) in C57BL/6J mouse serum to AUC (0 to 48 hrs) in C57BL/6J mouse bone marrow at 500 mg/kg administered via oral gavage; type: ADME, organism-based; settings: in vivo
[16] = Ratio of AUC (0 to infinity) in C57BL/6J mouse serum to AUC (0 to infinity) in C57BL/6J mouse bone marrow at 500 mg/kg administered via oral gavage; type: ADME, organism-based; settings: in vivo
[17] = Ratio of drug concentration in C57BL/6J mouse bone marrow to drug concentration in C57BL/6J mouse serum; type: ADME
[18] = Prodrug conversion in C57BL/6J mouse serum assessed as effect on aglycone curcumin level at 500 mg/kg administered via oral gavage incubated for 30 mins followed by resuspension in sodium acetate buffer at pH 5 measured after 2 hrs in presence of saccharolactone by LC-MS analysis; type: ADME, organism-based; settings: in vivo, pH 5, 500 mg/kg
[19] = Prodrug conversion in C57BL/6J mouse bone marrow assessed as beta-glucuronidase mediated effect on aglycone curcumin level at 500 mg/kg administered via oral gavage incubated for 30 mins followed by resuspension in sodium acetate buffer at pH 5 measured after 2 hrs in presence of saccharolactone by LC-MS analysis; type: ADME, organism-based; settings: in vivo, pH 5, 500 mg/kg
Summary of the method: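 C57BL/6J mice were gavaged with curcumin at 500 mg/kg, and marrow was harvested 30 min later. Marrow was resuspended in 50 mM sodium acetate pH 5 with or without 10 mM saccharolactone, or mice received saccharolactone 1 g/kg ip in saline 1 h before curcumin. Suspensions were kept 2 h on ice, and aglycone curcumin (% of total) was measured by LC/MS, n=3–4/group.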

[20] = Drug metabolism in C57BL/6J mouse assessed as level of curcumin-glucuronide in serum at 500 mg/kg administered via oral gavage measured after 30 mins by LC-MS analysis; type: ADME, organism-based; settings: in vivo, 0.5 h, read-out: Ct; summary of the method: as §1
[21] = Drug metabolism in C57BL/6J mouse assessed as level of curcumin-glucuronide in bone marrow at 500 mg/kg administered via oral gavage measured after 30 mins by LC-MS analysis; type: ADME, organism-based; settings: in vivo, 0.5 h, read-out: Ct; summary of the method: as §1
[22] = Drug concentration in C57BL/6J mouse assessed as level of aglycone curcumin in serum at 500 mg/kg administered via oral gavage measured after 30 mins by LC-MS analysis; type: ADME, organism-based; settings: in vivo, 0.5 h, read-out: Ct; summary of the method: as §1
[23] = Drug concentration in C57BL/6J mouse assessed as level of aglycone curcumin in bone marrow at 500 mg/kg administered via oral gavage measured after 30 mins by LC-MS analysis; type: ADME, organism-based; settings: in vivo, 0.5 h, read-out: Ct; summary of the method: as §1
[24] = Drug metabolism in C3H/HeJ mouse exhibiting decrease in GUSB activity assessed as level of curcumin-glucuronide in serum at 500 mg/kg administered via oral gavage measured after 30 mins by LC-MS analysis; type: ADME, organism-based; settings: in vivo, 0.5 h, read-out: Ct; summary of the method: as §1
[25] = Drug metabolism in C57BL/6J mouse assessed as level of curcumin-glucuronide in serum at 100 mg/kg, ip measured after 20 mins by LC-MS analysis; type: ADME, organism-based; settings: in vivo, read-out: Ct
Summary of the method: (§3)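 Curcumin at 100 mg/kg in DMSO was given ip to 15-week C57BL/6J, C3H/HeJ or mps/mps (GUSB-null) mice, n=3–4/group. Serum and marrow were harvested 20 min later. Marrow was resuspended in 50 mM sodium acetate pH 5 for 2 h on ice. Aglycone and glucuronidated curcumin were measured by LC/MS, with marrow values corrected to the original pellet volume.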

[26] = Drug metabolism in C57BL/6J mouse assessed as level of curcumin-glucuronide in bone marrow at 100 mg/kg, ip measured after 20 mins by LC-MS analysis; type: ADME, organism-based; settings: in vivo, read-out: Ct; summary of the method: as §3
[27] = Drug concentration in C57BL/6J mouse assessed as level of aglycone curcumin in serum at 100 mg/kg, ip measured after 20 mins by LC-MS analysis; type: ADME, organism-based; settings: in vivo, read-out: Ct; summary of the method: as §3
[28] = Drug concentration in C57BL/6J mouse assessed as level of aglycone curcumin in bone marrow at 100 mg/kg, ip measured after 20 mins by LC-MS analysis; type: ADME, organism-based; settings: in vivo, read-out: Ct; summary of the method: as §3
[29] = Drug metabolism in C3H/HeJ mouse exhibiting decrease in GUSB activity assessed as level of curcumin-glucuronide in serum at 100 mg/kg, ip measured after 20 mins by LC-MS analysis; type: ADME, organism-based; settings: in vivo, read-out: Ct; summary of the method: as §3
[30] = Drug concentration in C3H/HeJ mouse exhibiting decrease in GUSB activity assessed as level of aglycone curcumin in serum at 100 mg/kg, ip measured after 20 mins by LC-MS analysis; type: ADME, organism-based; settings: in vivo, read-out: Ct; summary of the method: as §3
[31] = Drug concentration in C3H/HeJ mouse exhibiting decrease in GUSB activity assessed as level of curcumin-glucuronide in bone marrow at 100 mg/kg, ip measured after 20 mins by LC-MS analysis; type: ADME, organism-based; settings: in vivo, read-out: Ct; summary of the method: as §3
[32] = Drug concentration in C3H/HeJ mouse exhibiting decrease in GUSB activity assessed as level of aglycone curcumin in bone marrow at 100 mg/kg, ip measured after 20 mins by LC-MS analysis; type: ADME, organism-based; settings: in vivo, read-out: Ct; summary of the method: as §3
[33] = Drug metabolism in mps/mps mutant mouse assessed as level of curcumin-glucuronide in serum at 100 mg/kg, ip measured after 20 mins by LC-MS analysis; type: ADME, organism-based; settings: in vivo, read-out: Ct; summary of the method: as §3
[34] = Drug concentration in mps/mps mutant mouse assessed as level of aglycone curcumin in serum at 100 mg/kg, ip measured after 20 mins by LC-MS analysis; type: ADME, organism-based; settings: in vivo, read-out: Ct; summary of the method: as §3
[35] = Drug concentration in mps/mps mutant mouse assessed as level of aglycone curcumin in bone marrow at 100 mg/kg, ip measured after 20 mins by LC-MS analysis; type: ADME, organism-based; settings: in vivo, read-out: Ct; summary of the method: as §3

`COc1cc(/C=C/C(=O)CC(=O)/C=C/c2ccc(O)c(OC)c2)ccc1O` [CURCUMIN] gave a concentration [1] of 470 nM, a concentration [2] of 1190 nM and an IC50 (RAW264.7 [3]) of 3 µM. For the same compound, the Activity (RAW264.7 [4]) was “Non-Toxic”, the t1/2 [5] was 264 min and the t1/2 [6] was 468 min. The Tmax [7] was 30 min, the Tmax [8] was 30 min and the Cmax [9] was 106000 nM. For the same compound, the Cmax [10] was 5900 nM, the AUC(0-t) at 48 h [11] was 487 µM·h and the AUC(0-t) at 48 h [12] was 48 µM·h. It also gave an AUC(0-inf) [13] of 488 µM·h, an AUC(0-inf) [14] of 48.3 µM·h and a Ratio [15] of 10. For the same compound, the Ratio [16] was 10, the Kp [17] was 3 and the Drug metabolism [18] was “Metabolite_Detected”. For the same compound, the Drug metabolism [19] was “Metabolite_Detected”, the concentration [20] was 82700 nM and the concentration [21] was 360 nM. It also gave a concentration [22] of 170 nM, a concentration [23] of 1140 nM and a concentration [24] of 80000 nM. For the same compound, the concentration [25] was 92700 nM, the concentration [26] was 1300 nM and the concentration [27] was 7200 nM. For the same compound, the concentration [28] was 1900 nM, the concentration [29] was 92100 nM and the concentration [30] was 2800 nM. For the same compound, the concentration [31] was 2700 nM, the concentration [32] was 500 nM and the concentration [33] was 151000 nM. It also gave a concentration [34] of 22800 nM and a concentration [35] of 400 nM.
